In ChEMBL document CHEMBL4350961, “Discovery of Pyrrolo[3,2- d]pyrimidin-4-one Derivatives as a New Class of Potent and Cell-Active Inhibitors of P300/CBP-Associated Factor Bromodomain” (J Med Chem, 2019):
Active and inactive are the calls of the source. No cut-off for these calls is given here.

Experiments:
MEF [1] = assay: Effect on Zfyve28 gene expression in MEF cells at 2.5 uM measured after 48 hrs by RNA-sequencing analysis relative to control; format: functional, Mus musculus
In short: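 MEF cells treated for 48 h with test compound, with (S,S) enantiomer at 2.5 µM as negative control and DMSO as blank; total RNA (TRIzol, n = 3 per set) analysed by RNA-seq; genes counted as changed at >1.5-fold, p < 0.05, relative to blank control.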

MEF [2] = assay: Effect on Hkdc1 gene expression in MEF cells at 2.5 uM measured after 48 hrs by RNA-sequencing analysis relative to control; format: functional, Mus musculus
In short: (§1)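 Mouse embryonic fibroblasts treated 48 h; negative-control enantiomer at 2.5 µM, DMSO as blank. Total RNA extracted with TRIzol, checked by NanoDrop, then RNA-seq with n = 3 per set. Genes called changed at >1.5-fold with p < 0.05 against blank.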

MEF [3] = assay: Effect on Plekhg4 gene expression in MEF cells at 2.5 uM measured after 48 hrs by RNA-sequencing analysis relative to control; format: functional, Mus musculus; in short: as §1
MEF [4] = assay: Effect on Unc5a gene expression in MEF cells at 2.5 uM measured after 48 hrs by RNA-sequencing analysis relative to control; format: functional, Mus musculus; in short: as §1
[5] = target: T1, Histone acetyltransferase KAT2B (Homo sapiens, UniProt Q92831); assay: Binding affinity to human N-terminal His-tagged PCAF assessed as change in melting temperature at 10 uM by SYPRO orange dye-based fluorescence assay
In short: (§2)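 Thermal shift with His-tagged human bromodomain at 2 μM final in 10 mM HEPES pH 7.5, 500 mM NaCl. Compound at 10 μM final with 0.1% DMSO; SYPRO Orange at 1:1000. Equilibrated 3 min at 25 °C, then heated from 25 to 95 °C at 1 °C/min. Melting temperature shift taken from fluorescence; at least duplicate.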
Target sequence in this assay (Q92831 whole entry, looked up): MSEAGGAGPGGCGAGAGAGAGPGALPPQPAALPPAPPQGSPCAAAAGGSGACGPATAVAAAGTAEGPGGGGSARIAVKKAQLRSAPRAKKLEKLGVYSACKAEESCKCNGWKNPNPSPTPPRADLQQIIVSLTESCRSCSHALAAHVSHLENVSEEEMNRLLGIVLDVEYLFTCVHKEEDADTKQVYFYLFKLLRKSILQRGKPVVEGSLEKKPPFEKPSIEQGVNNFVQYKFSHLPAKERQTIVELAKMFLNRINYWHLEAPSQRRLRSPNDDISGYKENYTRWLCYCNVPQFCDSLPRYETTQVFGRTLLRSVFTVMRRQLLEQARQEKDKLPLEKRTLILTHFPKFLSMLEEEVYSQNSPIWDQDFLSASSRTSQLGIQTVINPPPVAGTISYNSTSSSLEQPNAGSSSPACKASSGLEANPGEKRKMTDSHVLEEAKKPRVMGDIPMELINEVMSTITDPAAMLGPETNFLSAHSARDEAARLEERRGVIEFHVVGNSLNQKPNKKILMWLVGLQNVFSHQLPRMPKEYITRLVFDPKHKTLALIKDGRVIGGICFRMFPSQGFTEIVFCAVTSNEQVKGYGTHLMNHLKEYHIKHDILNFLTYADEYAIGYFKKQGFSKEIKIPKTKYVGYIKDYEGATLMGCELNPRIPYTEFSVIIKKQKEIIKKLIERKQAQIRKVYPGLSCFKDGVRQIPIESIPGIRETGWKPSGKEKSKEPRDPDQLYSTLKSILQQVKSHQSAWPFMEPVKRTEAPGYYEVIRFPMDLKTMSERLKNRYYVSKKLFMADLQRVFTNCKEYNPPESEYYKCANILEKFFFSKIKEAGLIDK

MEF [6] = assay: Effect on Snhg11 gene expression in MEF cells at 2.5 uM measured after 48 hrs by RNA-sequencing analysis relative to control; format: functional, Mus musculus; in short: as §1
MEF [7] = assay: Effect on Ooep gene expression in MEF cells at 2.5 uM measured after 48 hrs by RNA-sequencing analysis relative to control; format: functional, Mus musculus; in short: as §1
MEF [8] = assay: Effect on Dmrta2 gene expression in MEF cells at 2.5 uM measured after 48 hrs by RNA-sequencing analysis relative to control; format: functional, Mus musculus; in short: as §1
MEF [9] = assay: Effect on Kcnk10 gene expression in MEF cells at 2.5 uM measured after 48 hrs by RNA-sequencing analysis relative to control; format: functional, Mus musculus; in short: as §1
[10] = target: T1, Histone acetyltransferase KAT2B; assay: Binding affinity to human N-terminal His-tagged PCAF by isothermal titration calorimetry
Target sequence in this assay (Q92831 whole entry): as the sequence (Q92831 whole entry, looked up) above

MEF [11] = assay: Effect on Srcin1 gene expression in MEF cells at 2.5 uM measured after 48 hrs by RNA-sequencing analysis relative to control; format: functional, Mus musculus; in short: as §1
MEF [12] = assay: Effect on Myh3 gene expression in MEF cells at 2.5 uM measured after 48 hrs by RNA-sequencing analysis relative to control; format: functional, Mus musculus; in short: as §1
MEF [13] = assay: Effect on Prrg3 gene expression in MEF cells at 2.5 uM measured after 48 hrs by RNA-sequencing analysis relative to control; format: functional, Mus musculus; in short: as §1
MEF [14] = assay: Effect on Tnnt2 gene expression in MEF cells at 2.5 uM measured after 48 hrs by RNA-sequencing analysis relative to control; format: functional, Mus musculus; in short: as §1
MEF [15] = assay: Effect on Celsr1 gene expression in MEF cells at 2.5 uM measured after 48 hrs by RNA-sequencing analysis relative to control; format: functional, Mus musculus; in short: as §1
[16] = target: Serine/threonine-protein kinase WNK1 (Homo sapiens) (UniProt Q9H4A3); assay: Inhibition of human WNK1 (1 to 491 residues) using myelin basic protein as substrate measured after 120 mins in presence of [gamma33P]ATP by scintillation counting method
[17] = target: 3-phosphoinositide-dependent protein kinase 1 (Homo sapiens) (UniProt O15530); assay: Inhibition of recombinant human PDK1 (52 to end residues) at 10 uM using PDKtide as substrate measured after 40 mins in presence of [gamma33P]ATP by scintillation counting method
[18] = target: Calcium/calmodulin-dependent protein kinase type IV (Homo sapiens) (UniProt Q16566); assay: Inhibition of recombinant full-length human CaMK4 at 10 uM using calmodulin as substrate measured after 40 mins in presence of [gamma33P]ATP by scintillation counting method
Homo sapiens = organism: Homo sapiens; assay: Inhibition of recombinant human Plk4 S34T mutant (1 to 273 residues) at 10 uM using casein as substrate measured after 40 mins in presence of [gamma33P]ATP by scintillation counting method
[19] = target: MAP kinase-interacting serine/threonine-protein kinase 2 (Homo sapiens) (UniProt Q9HBH9); assay: Inhibition of recombinant full-length human Mnk2 at 10 uM using myelin basic protein as substrate measured after 40 mins in presence of [gamma33P]ATP by scintillation counting method
[20] = target: Tyrosine-protein kinase Fer (Homo sapiens) (UniProt P16591); assay: Inhibition of recombinant human FER (541 to end residues) at 10 uM using KKKSPGEYVNIEFG as substrate measured after 40 mins in presence of [gamma33P]ATP by scintillation counting method
[21] = target: TRAF2 and NCK-interacting protein kinase (Homo sapiens) (UniProt Q9UKE5); assay: Inhibition of human TNIK (1 to 367 residues) using RLGRDKYKTLRQIRQ as substrate measured after 40 mins in presence of [gamma33P]ATP by scintillation counting method
[22] = target: Proto-oncogene tyrosine-protein kinase Src (Homo sapiens) (UniProt P12931); assay: Inhibition of recombinant full-length human SRC at 10 uM using Cdc2 peptide as substrate measured after 40 mins in presence of [gamma33P]ATP by scintillation counting method
[23] = target: MAPK/MAK/MRK overlapping kinase (Homo sapiens) (UniProt Q9UQ07); assay: Inhibition of recombinant human MOK (1 to 343 residues) at 10 uM using RSRSRSRSRSRSRSR as substrate measured after 40 mins in presence of [gamma33P]ATP by scintillation counting method
[24] = target: Tyrosine-protein kinase Lyn (Mus musculus) (UniProt P25911); assay: Inhibition of mouse Lyn at 10 uM
[25] = target: Receptor-interacting serine/threonine-protein kinase 2 (Homo sapiens) (UniProt O43353); assay: Inhibition of human RIPK2 (1 to 299 residues) using myelin basic protein as substrate measured after 120 mins in presence of [gamma33P]ATP by scintillation counting method
In short: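 Kinase panel of 422 kinases screened by Eurofins KinaseProfiler at a single test-compound concentration of 10 µM.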

[26] = target: Phosphatidylinositol 3-kinase C2 domain-containing subunit gamma (Homo sapiens) (UniProt O75747); assay: Inhibition of recombinant human PI3KC2gamma (468 to 1203 residues) at 10 uM using phosphatidylinositol as substrate measured after 40 mins by HTRF assay
[27] = target: Bromodomain-containing protein 9 (Homo sapiens) (UniProt Q9H8M2); assay: Binding affinity to human N-terminal His-tagged BRD9 assessed as change in melting temperature at 10 uM by SYPRO orange dye-based fluorescence assay; in short: as §2
[28] = target: Proto-oncogene tyrosine-protein kinase Src (Homo sapiens) (UniProt P12931); assay: Inhibition of human Src (1 to 530 residues) using GGEEEEYFELVKKKK as substrate measured after 40 mins in presence of [gamma33P]ATP by scintillation counting method

Chain of Proto-oncogene tyrosine-protein kinase Src (Homo sapiens) (P12931 2-536 limits assumed): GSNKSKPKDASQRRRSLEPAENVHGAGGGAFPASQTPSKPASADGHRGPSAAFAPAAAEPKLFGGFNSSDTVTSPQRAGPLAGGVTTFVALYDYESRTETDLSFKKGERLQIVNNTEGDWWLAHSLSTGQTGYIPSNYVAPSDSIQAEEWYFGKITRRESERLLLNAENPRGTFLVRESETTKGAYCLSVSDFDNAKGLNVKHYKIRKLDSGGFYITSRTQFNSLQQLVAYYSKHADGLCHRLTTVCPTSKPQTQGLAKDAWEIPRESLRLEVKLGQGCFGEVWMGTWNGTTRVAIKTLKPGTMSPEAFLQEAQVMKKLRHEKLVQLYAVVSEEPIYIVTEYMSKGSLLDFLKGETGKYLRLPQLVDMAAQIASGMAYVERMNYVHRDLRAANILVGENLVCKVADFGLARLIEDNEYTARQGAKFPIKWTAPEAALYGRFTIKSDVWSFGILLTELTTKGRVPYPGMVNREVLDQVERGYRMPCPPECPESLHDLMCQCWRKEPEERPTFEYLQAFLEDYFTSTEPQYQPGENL
Chain of Bromodomain-containing protein 9 (Homo sapiens) (Q9H8M2 whole entry, the tested form may be a part): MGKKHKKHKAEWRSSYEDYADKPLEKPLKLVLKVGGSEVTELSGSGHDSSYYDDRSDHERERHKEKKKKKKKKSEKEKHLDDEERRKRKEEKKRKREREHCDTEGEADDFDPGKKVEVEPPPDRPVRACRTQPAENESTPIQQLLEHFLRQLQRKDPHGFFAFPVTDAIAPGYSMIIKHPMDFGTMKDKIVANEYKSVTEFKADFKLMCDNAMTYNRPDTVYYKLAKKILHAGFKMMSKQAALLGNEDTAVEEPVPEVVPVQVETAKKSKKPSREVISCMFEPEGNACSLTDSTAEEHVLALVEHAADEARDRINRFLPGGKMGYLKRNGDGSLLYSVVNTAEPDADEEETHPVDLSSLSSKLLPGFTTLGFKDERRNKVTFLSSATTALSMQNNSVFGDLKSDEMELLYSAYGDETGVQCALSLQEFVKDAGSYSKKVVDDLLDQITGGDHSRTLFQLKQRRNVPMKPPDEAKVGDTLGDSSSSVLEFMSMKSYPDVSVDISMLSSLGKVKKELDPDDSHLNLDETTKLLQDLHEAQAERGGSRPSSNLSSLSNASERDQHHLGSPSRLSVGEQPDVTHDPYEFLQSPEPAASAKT
Chain of 3-phosphoinositide-dependent protein kinase 1 (Homo sapiens) (O15530 whole entry): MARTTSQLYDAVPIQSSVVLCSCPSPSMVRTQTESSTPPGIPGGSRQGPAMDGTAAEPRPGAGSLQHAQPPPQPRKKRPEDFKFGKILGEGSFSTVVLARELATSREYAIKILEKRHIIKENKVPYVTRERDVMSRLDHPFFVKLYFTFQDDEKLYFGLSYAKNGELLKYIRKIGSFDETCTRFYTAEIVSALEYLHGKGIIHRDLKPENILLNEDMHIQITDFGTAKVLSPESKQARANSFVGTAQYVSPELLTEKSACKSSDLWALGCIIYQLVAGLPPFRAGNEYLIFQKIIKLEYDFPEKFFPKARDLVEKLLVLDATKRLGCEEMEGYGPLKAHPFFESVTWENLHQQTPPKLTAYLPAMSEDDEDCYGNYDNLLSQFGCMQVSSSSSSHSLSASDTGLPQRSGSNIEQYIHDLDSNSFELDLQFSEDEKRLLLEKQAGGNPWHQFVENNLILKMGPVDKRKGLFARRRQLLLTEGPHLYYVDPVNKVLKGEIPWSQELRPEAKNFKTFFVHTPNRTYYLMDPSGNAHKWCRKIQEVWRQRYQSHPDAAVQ
Chain of MAP kinase-interacting serine/threonine-protein kinase 2 (Homo sapiens) (Q9HBH9 whole entry, looked up): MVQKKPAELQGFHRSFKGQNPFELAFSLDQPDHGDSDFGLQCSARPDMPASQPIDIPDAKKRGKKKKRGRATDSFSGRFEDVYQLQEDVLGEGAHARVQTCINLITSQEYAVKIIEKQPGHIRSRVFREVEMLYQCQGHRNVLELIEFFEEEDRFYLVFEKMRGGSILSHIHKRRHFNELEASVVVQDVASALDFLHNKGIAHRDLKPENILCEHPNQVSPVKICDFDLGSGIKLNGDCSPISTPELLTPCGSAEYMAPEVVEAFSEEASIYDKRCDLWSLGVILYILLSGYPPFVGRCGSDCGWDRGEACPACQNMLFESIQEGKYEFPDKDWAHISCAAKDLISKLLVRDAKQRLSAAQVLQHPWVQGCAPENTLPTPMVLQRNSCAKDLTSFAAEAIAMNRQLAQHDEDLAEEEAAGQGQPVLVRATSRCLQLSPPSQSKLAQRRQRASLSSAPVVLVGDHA
Chain of MAPK/MAK/MRK overlapping kinase (Homo sapiens) (Q9UQ07 whole entry, the tested form may be a part): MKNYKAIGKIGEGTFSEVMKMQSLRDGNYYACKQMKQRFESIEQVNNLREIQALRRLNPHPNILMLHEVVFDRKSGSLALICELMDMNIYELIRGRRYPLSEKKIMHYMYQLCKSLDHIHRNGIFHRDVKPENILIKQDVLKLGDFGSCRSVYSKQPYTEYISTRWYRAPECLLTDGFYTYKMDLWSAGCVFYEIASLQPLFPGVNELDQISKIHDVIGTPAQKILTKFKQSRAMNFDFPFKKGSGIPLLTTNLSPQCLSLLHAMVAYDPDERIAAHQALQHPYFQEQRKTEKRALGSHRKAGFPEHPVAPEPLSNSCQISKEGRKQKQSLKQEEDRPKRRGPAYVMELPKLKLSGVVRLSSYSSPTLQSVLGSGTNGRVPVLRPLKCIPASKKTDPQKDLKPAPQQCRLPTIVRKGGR
Chain of Phosphatidylinositol 3-kinase C2 domain-containing subunit gamma (Homo sapiens) (O75747 whole entry, the tested form may be a part): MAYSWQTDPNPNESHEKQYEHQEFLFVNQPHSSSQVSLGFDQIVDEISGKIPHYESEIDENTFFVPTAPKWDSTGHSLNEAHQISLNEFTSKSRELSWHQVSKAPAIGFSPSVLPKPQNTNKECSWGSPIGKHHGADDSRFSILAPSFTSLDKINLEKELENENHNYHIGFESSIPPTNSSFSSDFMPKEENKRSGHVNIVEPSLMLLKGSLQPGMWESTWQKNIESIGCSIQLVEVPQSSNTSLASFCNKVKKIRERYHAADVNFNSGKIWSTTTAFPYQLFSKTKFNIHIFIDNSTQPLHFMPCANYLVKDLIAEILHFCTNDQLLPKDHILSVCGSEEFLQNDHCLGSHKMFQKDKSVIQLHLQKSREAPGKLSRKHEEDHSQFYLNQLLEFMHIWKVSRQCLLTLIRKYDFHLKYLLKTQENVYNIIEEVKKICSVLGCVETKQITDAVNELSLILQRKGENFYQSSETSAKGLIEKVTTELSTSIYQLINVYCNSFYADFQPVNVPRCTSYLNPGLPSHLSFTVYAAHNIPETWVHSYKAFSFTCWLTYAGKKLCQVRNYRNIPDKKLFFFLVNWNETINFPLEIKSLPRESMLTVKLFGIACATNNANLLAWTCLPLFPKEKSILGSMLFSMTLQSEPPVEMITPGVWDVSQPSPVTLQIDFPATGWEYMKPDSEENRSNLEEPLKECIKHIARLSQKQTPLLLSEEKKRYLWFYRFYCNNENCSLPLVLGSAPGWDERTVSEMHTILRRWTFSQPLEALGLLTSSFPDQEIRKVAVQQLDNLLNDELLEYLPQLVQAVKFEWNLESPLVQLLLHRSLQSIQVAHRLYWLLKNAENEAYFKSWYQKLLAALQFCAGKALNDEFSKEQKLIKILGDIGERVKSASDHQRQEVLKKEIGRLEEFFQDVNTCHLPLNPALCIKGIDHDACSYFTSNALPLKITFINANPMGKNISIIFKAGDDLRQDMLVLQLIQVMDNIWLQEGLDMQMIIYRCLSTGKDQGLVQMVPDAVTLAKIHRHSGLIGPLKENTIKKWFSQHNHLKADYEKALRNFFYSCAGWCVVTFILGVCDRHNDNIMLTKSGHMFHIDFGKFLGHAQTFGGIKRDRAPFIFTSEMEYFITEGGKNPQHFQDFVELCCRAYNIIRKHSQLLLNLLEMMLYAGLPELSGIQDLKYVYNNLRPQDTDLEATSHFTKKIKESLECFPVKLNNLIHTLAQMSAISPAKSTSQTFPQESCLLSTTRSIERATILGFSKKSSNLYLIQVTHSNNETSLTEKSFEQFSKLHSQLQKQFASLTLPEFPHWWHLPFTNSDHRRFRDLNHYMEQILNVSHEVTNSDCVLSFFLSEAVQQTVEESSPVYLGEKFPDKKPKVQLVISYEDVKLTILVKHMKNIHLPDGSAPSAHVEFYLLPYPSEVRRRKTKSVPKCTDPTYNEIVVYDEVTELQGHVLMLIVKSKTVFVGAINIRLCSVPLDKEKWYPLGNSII

What does the source list for CN1C[C@@H](Nc2nc3cc[nH]c3c(=O)n2C)C[C@@H](c2ccc3c(c2)OCCO3)C1?
fold change (FC) (MEF [1]): >1.5; fold change (FC) (MEF [2]): >1.5; fold change (FC) (MEF [3]): >1.5; fold change (FC) (MEF [4]): >1.5; ΔTm [5]: 0.7 °C; fold change (FC) (MEF [6]): >1.5; fold change (FC) (MEF [7]): >1.5; fold change (FC) (MEF [8]): >1.5; fold change (FC) (MEF [9]): >1.5; Kd [10]: > 10 µM; fold change (FC) (MEF [11]): >1.5; fold change (FC) (MEF [12]): >1.5; fold change (FC) (MEF [13]): >1.5; fold change (FC) (MEF [14]): >1.5; fold change (FC) (MEF [15]): >1.5

CN1C[C@H](Nc2nc3cc[nH]c3c(=O)n2C)C[C@H](c2ccc3c(c2)OCCO3)C1 was tested. Which “fold change (FC)” value (MEF [1]) did it give?
Its value is >1.5.

And the inhibition [16]?
The inhibition was “inactive”.

And the “fold change (FC)” value (MEF [2])?
Its value is >1.5.

What about the inhibition [17] of the same compound?
The inhibition was “inactive”.

And the “fold change (FC)” value (MEF [3])?
The value was >1.5.

What about the inhibition [18] of the same compound?
Its inhibition is “inactive”.

What about the inhibition (Homo sapiens) of the same compound?
Its inhibition is “inactive”.

And the “fold change (FC)” value (MEF [4])?
The value was >1.5.

What about the inhibition [19] of the same compound?
Its inhibition is “inactive”.

And the ΔTm [5]?
Its ΔTm is 9.5 °C.

What about the “fold change (FC)” value (MEF [6]) of the same compound?
The value was >1.5.

What about the inhibition [20] of the same compound?
Its inhibition is “inactive”.

And the inhibition [21]?
Its inhibition is “inactive”.

What about the “fold change (FC)” value (MEF [7]) of the same compound?
Its value is >1.5.

And the “fold change (FC)” value (MEF [8])?
Its value is >1.5.

And the “fold change (FC)” value (MEF [9])?
Its value is >1.5.

What about the inhibition [22] of the same compound?
Its inhibition is “inactive”.

And the Kd [10]?
The Kd was 0.078 µM.

What about the “fold change (FC)” value (MEF [11]) of the same compound?
The value was >1.5.

And the “fold change (FC)” value (MEF [12])?
The value was >1.5.

What about the “fold change (FC)” value (MEF [13]) of the same compound?
Its value is >1.5.

And the inhibition [23]?
The inhibition was “inactive”.

And the inhibition [24]?
Its inhibition is “inactive”.

What about the inhibition [25] of the same compound?
Its inhibition is “inactive”.

And the inhibition [26]?
Its inhibition is “inactive”.

What about the “fold change (FC)” value (MEF [14]) of the same compound?
Its value is >1.5.

What about the ΔTm [27] of the same compound?
The ΔTm was 2.1 °C.

What about the inhibition [28] of the same compound?
Its inhibition is “inactive”.

What about the “fold change (FC)” value (MEF [15]) of the same compound?
The value was >1.5.
